ChEMBL document CHEMBL5233202, “Metabolically stable apelin-analogues, incorporating cyclohexylalanine and homoarginine, as potent apelin receptor activators” (RSC Med Chem, 2021)
Non-standard residues stand in square brackets, D forms with d. Residues, ends and D or L forms follow the SMILES beside them. Phe(4-Br) = N[C@@H](Cc1ccc(Br)cc1)C(=O)O; hArg = N=C(N)NCCCC[C@H](N)C(=O)O; Cha = N[C@@H](CC1CCCCC1)C(=O)O; NMeL = CN[C@@H](CC(C)C)C(=O)O; Nle = CCCC[C@H](N)C(=O)O; Aib = CC(C)(N)C(=O)O

How the values were obtained:
[1] = molecular target: T1, Apelin receptor (Rattus norvegicus, UniProt Q9JHG3); assay: Displacement of [125I]-pyr-1-apelin-13 from EGFP tagged rat apelin receptor expressed in CHO cell membrane incubated for 3 hrs by gamma counter analysis; type: cell membranes
T1 sequence (Q9JHG3 whole entry): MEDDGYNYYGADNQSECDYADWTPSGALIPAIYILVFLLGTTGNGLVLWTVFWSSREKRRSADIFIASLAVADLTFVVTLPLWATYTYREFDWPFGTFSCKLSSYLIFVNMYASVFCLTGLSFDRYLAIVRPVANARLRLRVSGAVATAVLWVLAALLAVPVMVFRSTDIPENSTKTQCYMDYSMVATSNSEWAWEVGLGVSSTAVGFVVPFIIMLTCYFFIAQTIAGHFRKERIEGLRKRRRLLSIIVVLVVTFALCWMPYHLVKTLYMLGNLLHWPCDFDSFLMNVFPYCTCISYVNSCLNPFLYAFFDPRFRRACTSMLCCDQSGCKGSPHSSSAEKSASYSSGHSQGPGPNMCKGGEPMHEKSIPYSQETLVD
Procedure, shortened: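 Crude membranes (1 μg/assay) from CHO cells stably expressing wild-type rat APJ-EGFP, incubated 3 h at 20 °C with 0.2 nM [125I]-pyr-1-apelin-13 (Lys8 Bolton–Hunter monoiodinated) and competitor at various concentrations. Binding buffer: 50 mM HEPES, 5 mM MgCl2, 1% BSA, pH 7.5. Quenched with cold buffer, GF/C filtered and washed, gamma counted; triplicates.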

[2] = molecular target: T2, Apelin receptor (Homo sapiens, UniProt P35414); assay: Activation of recombinant human APJ receptor expressed in rat Chem-5 cells assessed as increase in Ca2+ mobilization by FLIPR Calcium 6-QF fluorescent dye based assay; type: cell-based
T2 sequence (P35414 whole entry): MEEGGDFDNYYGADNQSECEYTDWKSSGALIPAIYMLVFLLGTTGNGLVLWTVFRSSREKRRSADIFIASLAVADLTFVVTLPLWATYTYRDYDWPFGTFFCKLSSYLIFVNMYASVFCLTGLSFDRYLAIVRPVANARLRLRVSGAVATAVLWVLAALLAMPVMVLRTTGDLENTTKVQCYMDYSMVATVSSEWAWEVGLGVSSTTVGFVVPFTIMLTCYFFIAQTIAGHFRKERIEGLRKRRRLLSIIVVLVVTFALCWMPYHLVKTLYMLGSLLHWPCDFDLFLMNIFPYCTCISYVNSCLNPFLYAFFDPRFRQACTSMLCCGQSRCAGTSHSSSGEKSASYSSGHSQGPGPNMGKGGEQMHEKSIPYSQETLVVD
Procedure, shortened: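 Frozen Chem-5 cells stably expressing human APJ, thawed per supplier protocol, loaded 1 h with Calcium 6-QF dye in HBSS/20 mM HEPES/0.2% DMSO/2.5 mM probenecid, pH 7.6. Cells washed three times and rested 10 min, then read on FLIPR. Agonist response taken as maximum fluorescence change over baseline. pEC50 from four-parameter logistic fit; triplicates.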

[3] = Stability in human plasma assessed as half life at 1 mM measured for 24 hrs by LC-MS analysis; type: ADME, cell-free
Procedure, shortened: (§1)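 Plasma (20 μL, human or murine) prewarmed to 37 °C, then 5 μL of 1 mM peptide added and incubated at 37 °C. Samples quenched at 1, 3, 6 and 24 h with 6 M GuHCl/80% ACN and Dans-YVG internal standard, centrifuged, solid-phase extracted and analyzed by LC-MS. Peptide/standard peak-area ratio normalized to 0 h; triplicates.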

[4] = molecular target: Neprilysin (NEP) (Homo sapiens, UniProt P08473); assay: Proteolytic stability assessed as recombinant human NEP-mediated compound degradation by measuring half life incubated for 24 hrs by LC-MS analysis; type: ADME; conditions: recombinant human neprilysin (NEP)
[5] = system: Mus musculus; assay: Hypotensive effect in anesthetized wild type mouse assessed as change in mean arterial blood pressure at 1.4 uM/Kg, iv administered via right jugular vein measured for 60 mins; type: functional; conditions: 1 h
Procedure, shortened: (§2)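 Anesthetized mice received peptide at 1.4 μM kg−1 body weight, or equal-volume saline, by injection into the right jugular vein (n = 3). HR, MABP, SBP and DBP were recorded from blood pressure traces and reported as mean ± S.E.M.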

[6] = system: Mus musculus; assay: Hypotensive effect in anesthetized wild type mouse assessed as total time duration of hypotensive effect at 1.4 uM/Kg, iv administered via right jugular vein measured for 60 mins; type: functional; conditions: 1 h; procedure, shortened: as §2
[7] = Protein binding in pooled human plasma at 100 uM incubated for 3 hrs by equilibrium dialysis method; type: ADME, cell-free; conditions: read-out: PPB (converted)
Procedure, shortened: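 Equilibrium dialysis. DMSO stock (1 mM) diluted to 100 μM final in 55% pooled human plasma stabilized with EDTA and MLN-4760, dialyzed against PBS pH 7.4 at 37 °C, 120 rpm, 3 h. Retentate diluted with PBS and dialysate with plasma, then quenched with 10% TFA/acetonitrile. Dans-YVG internal standard added, centrifuged, LC-MS.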

[8] = Stability in mouse plasma assessed as half life at 1 mM measured for 24 hrs by LC-MS analysis; type: ADME, cell-free; procedure, shortened: as §1

Sequence of Neprilysin (NEP) (P08473 whole entry): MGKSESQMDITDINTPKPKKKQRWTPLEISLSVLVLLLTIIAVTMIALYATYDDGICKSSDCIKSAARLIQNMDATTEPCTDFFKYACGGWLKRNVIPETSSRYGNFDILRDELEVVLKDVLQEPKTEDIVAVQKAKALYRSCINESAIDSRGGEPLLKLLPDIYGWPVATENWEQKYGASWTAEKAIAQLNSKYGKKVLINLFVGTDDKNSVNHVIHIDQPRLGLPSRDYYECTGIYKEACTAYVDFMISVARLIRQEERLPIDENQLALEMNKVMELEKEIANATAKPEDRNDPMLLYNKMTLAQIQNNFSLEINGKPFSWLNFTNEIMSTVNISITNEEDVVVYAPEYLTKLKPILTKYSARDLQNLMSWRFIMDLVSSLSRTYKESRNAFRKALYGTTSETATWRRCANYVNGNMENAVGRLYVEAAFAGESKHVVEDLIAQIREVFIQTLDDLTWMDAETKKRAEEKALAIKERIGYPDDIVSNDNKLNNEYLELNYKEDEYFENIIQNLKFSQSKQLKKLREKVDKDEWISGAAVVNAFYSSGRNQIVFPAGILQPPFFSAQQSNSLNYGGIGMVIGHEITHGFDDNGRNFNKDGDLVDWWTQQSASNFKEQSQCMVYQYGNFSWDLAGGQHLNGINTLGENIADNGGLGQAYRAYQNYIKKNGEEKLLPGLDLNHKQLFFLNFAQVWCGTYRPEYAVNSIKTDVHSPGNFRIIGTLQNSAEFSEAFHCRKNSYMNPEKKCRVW

SMILES | Ki [1] [nM] | EC50 [2] [nM] | half-life at 1000 µM [3] [h] | half-life [4] [h] | Activity [5] [mmHg] | Time [6] [min] | fraction unbound at 3 h, 100 µM [7] | half-life at 1000 µM [8] [h]
CCCC[C@H](NC(=O)[C@@H]1CCCN1C(=O)CNC(=O)[C@H](CCCCN)NC(=O)[C@H](Cc1c[nH]cn1)NC(=O)[C@H](CO)NC(=O)[C@H](CC(C)C)NC(=O)[C@H](CCCCNC(=N)N)NC(=O)[C@@H]1CCCN1C(=O)[C@H](CCCNC(=N)N)NC(=O)[C@@H]1CCC(=O)N1)C(=O)NC(C)(C)C(=O)N[C@@H](Cc1ccc(Br)cc1)C(=O)O | 0.676 | 2.19 | 1.31 | 19 | 26.44 | 60 | – | –
CCCC[C@H](NC(=O)[C@@H]1CCCN1C(=O)CNC(=O)[C@H](CCCCN)NC(=O)[C@H](Cc1c[nH]cn1)NC(=O)[C@H](CO)NC(=O)[C@H](CC(C)C)N(C)C(=O)[C@H](CCCNC(=N)N)NC(=O)[C@@H]1CCCN1C(=O)[C@H](CCCNC(=N)N)NC(=O)[C@H](CCC(N)=O)NC(=O)[C@H](CCCNC(=N)N)NC(=O)[C@H](CCCNC(=N)N)NC(=O)[C@H](Cc1ccccc1)NC(=O)[C@@H](N)CCCCN)C(=O)NC(C)(C)C(=O)N[C@@H](Cc1ccc(Br)cc1)C(=O)O (H-KFRRQRPR[NMeL]SHKGP[Nle][Aib][Phe(4-Br)]-OH) | – | 2.75 | 8.29 | > 48 | 31.98 | 60 | 0.45 | 0.99
CCCC[C@H](NC(=O)[C@@H]1CCCN1C(=O)CNC(=O)[C@H](CCCCN)NC(=O)[C@H](Cc1c[nH]cn1)NC(=O)[C@H](CO)NC(=O)[C@H](CC(C)C)NC(=O)[C@H](CCCNC(=N)N)NC(=O)[C@@H]1CCCN1C(=O)[C@H](CCCNC(=N)N)NC(=O)[C@@H]1CCC(=O)N1)C(=O)NC(C)(C)C(=O)N[C@@H](Cc1ccc(Br)cc1)C(=O)O | – | 4.27 | 0.81 | 10.3 | 23.88 | 60 | – | –
CCCC[C@H](NC(=O)[C@@H]1CCCN1C(=O)CNC(=O)[C@H](CCCCN)NC(=O)[C@H](Cc1c[nH]cn1)NC(=O)[C@H](CO)NC(=O)[C@H](CC1CCCCC1)NC(=O)[C@H](CCCNC(=N)N)NC(=O)[C@@H]1CCCN1C(=O)[C@H](CCCNC(=N)N)NC(=O)[C@@H]1CCC(=O)N1)C(=O)NC(C)(C)C(=O)N[C@@H](Cc1ccc(Br)cc1)C(=O)O | 0.575 | 2.4 | 1.77 | 22.1 | 0.23 | 15 | – | –
CCCC[C@H](NC(=O)[C@@H]1CCCN1C(=O)CNC(=O)[C@H](CCCCN)NC(=O)[C@H](Cc1c[nH]cn1)NC(=O)[C@H](CO)NC(=O)[C@H](CC(C)C)NC(=O)[C@H](CCCCNC(=N)N)NC(=O)[C@@H]1CCCN1C(=O)[C@H](CCCNC(=N)N)NC(=O)[C@H](CCC(N)=O)NC(=O)[C@H](CCCNC(=N)N)NC(=O)[C@H](CCCNC(=N)N)NC(=O)[C@H](Cc1ccccc1)NC(=O)[C@@H](N)CCCCN)C(=O)NC(C)(C)C(=O)N[C@@H](Cc1ccc(Br)cc1)C(=O)O (H-KFRRQRP[hArg]LSHKGP[Nle][Aib][Phe(4-Br)]-OH) | 0.832 | 6.76 | 3.06 | 40.6 | 40.45 | 60 | – | –
CCCC[C@H](NC(=O)[C@@H]1CCCN1C(=O)CNC(=O)[C@H](CCCCN)NC(=O)[C@H](Cc1c[nH]cn1)NC(=O)[C@H](CO)NC(=O)[C@H](CC(C)C)N(C)C(=O)[C@H](CCCNC(=N)N)NC(=O)[C@@H]1CCCN1C(=O)[C@H](CCCNC(=N)N)NC(=O)[C@@H]1CCC(=O)N1)C(=O)NC(C)(C)C(=O)N[C@@H](Cc1ccc(Br)cc1)C(=O)O | – | 6.76 | 3.54 | 40.3 | 9.52 | 26 | – | –
CCCC[C@H](NC(=O)[C@@H]1CCCN1C(=O)CNC(=O)[C@H](CCCCN)NC(=O)[C@H](Cc1c[nH]cn1)NC(=O)[C@H](CO)NC(=O)[C@H](CC1CCCCC1)NC(=O)[C@H](CCCCNC(=N)N)NC(=O)[C@@H]1CCCN1C(=O)[C@H](CCCNC(=N)N)NC(=O)[C@@H]1CCC(=O)N1)C(=O)NC(C)(C)C(=O)N[C@@H](Cc1ccc(Br)cc1)C(=O)O | 0.372 | 3.72 | 2.58 | 21.9 | 15.33 | 57 | – | –
CCCC[C@H](NC(=O)[C@@H]1CCCN1C(=O)CNC(=O)[C@H](CCCCN)NC(=O)[C@H](Cc1c[nH]cn1)NC(=O)[C@H](CO)NC(=O)[C@H](CC1CCCCC1)NC(=O)[C@H](CCCCNC(=N)N)NC(=O)[C@@H]1CCCN1C(=O)[C@H](CCCNC(=N)N)NC(=O)[C@H](CCC(N)=O)NC(=O)[C@H](CCCNC(=N)N)NC(=O)[C@H](CCCNC(=N)N)NC(=O)[C@H](Cc1ccccc1)NC(=O)[C@@H](N)CCCCN)C(=O)NC(C)(C)C(=O)N[C@@H](Cc1ccc(Br)cc1)C(=O)O (H-KFRRQRP[hArg][Cha]SHKGP[Nle][Aib][Phe(4-Br)]-OH) | 1.1 | 4.37 | 6.28 | 46.4 | 44.9 | 60 | 0.35 | 0.52
CCCC[C@H](NC(=O)[C@@H]1CCCN1C(=O)CNC(=O)[C@H](CCCCN)NC(=O)[C@H](Cc1c[nH]cn1)NC(=O)[C@H](CO)NC(=O)[C@H](CC1CCCCC1)NC(=O)[C@H](CCCNC(=N)N)NC(=O)[C@@H]1CCCN1C(=O)[C@H](CCCNC(=N)N)NC(=O)[C@H](CCC(N)=O)NC(=O)[C@H](CCCNC(=N)N)NC(=O)[C@H](CCCNC(=N)N)NC(=O)[C@H](Cc1ccccc1)NC(=O)[C@@H](N)CCCCN)C(=O)NC(C)(C)C(=O)N[C@@H](Cc1ccc(Br)cc1)C(=O)O (H-KFRRQRPR[Cha]SHKGP[Nle][Aib][Phe(4-Br)]-OH) | 1.58 | 3.8 | 4.34 | 47 | 19.72 | 60 | – | –
